Results from different studies.
Read-out: cell growth or viability

For COC(=O)[C@H]1[C@@H](O)[C@@]2(O)c3c(OC)cc(O[C@@H]4O[C@@H]([C@H](O)CO)CO[C@H]4OC)cc3O[C@@]2(c2ccc(OC)cc2)[C@@H]1c1ccccc1, the IC50 was 5 nM (HK-1; MTS; 72 h).
Cc1sc2c(c1C)C(c1ccc(Cl)cc1)=N[C@@H](CC(=O)NCCCCNC(=O)COc1cccc3c1C(=O)N(C1CCC(=O)NC1=O)C3=O)c1nnc(C)n1-2 (stereo partly shown) has an IC50 of 2720 nM (MDA-MB-453; CCK-8; 72 h).
CO[C@H]1[C@H](O[C@H]([C@H]2O[C@@H](n3ccc(=O)[nH]c3=O)[C@H](O)[C@@H]2O)[C@H](NCCCNC(=O)[C@@H](NC(=O)[C@@H](NC(=O)N[C@H](C(=O)O)C(C)C)[C@@H]2CCN=C(N)N2)[C@@H](O)C(C)C)C(=O)O)O[C@H](CN)[C@H]1O has an IC50 of > 35000 nM (MDA-MB-453; WST-1).
For CN1CCC(NC2CCc3[nH]c4c(C(N)=O)ccc(-c5ccccc5Cl)c4c3C2)CC1 (stereo not shown), the IC50 was 19.5 nM (MX1; 96 h).
The IC50 of COc1cc([C@@H]2c3cc4c(cc3[C@@H](O[C@@H]3O[C@@H]5CO[C@@H](C)O[C@H]5[C@H](O)[C@H]3O)[C@H]3COC(=O)[C@H]23)OCO4)cc(OC)c1O is reported as 590 nM (SNU-638; SRB; 72 h).
The IC50 of N/C(=N\O)c1ccc(-c2cc(CNc3cccc4cccnc34)on2)cc1 is reported as 95100 nM (NCI-H460; MTS; 72 h).
C[C@H](Nc1ccc2c(c1)OCCn1cc(N3C(=O)OC[C@H]3C(F)F)nc1-2)C(N)=O gave an EC50 of 45.7 nM (MDA-MB-453; ATP luminescence; 5 days).
Cc1cnc(CNC(=O)c2c(=O)c3ccc(N4CCCN(C)CC4)nc3n3c2sc2ccccc23)cn1 has an IC50 of 1000 nM (HK-1; MTS; 72 h).
The IC50 of Nc1ccn([C@@H]2O[C@H](CO)[C@@H](O)C2(F)F)c(=O)n1 is reported as 2030 nM (HCCC9810; CCK-8).
With Cc1nc(Nc2ncc(C(=O)Nc3c(C)cccc3Cl)s2)cc(N2CC[C@H](O)C2)n1 the inhibition was 46% (RS4-11; ATP luminescence; 10 µM, 72 h).
The IC50 of CO[C@H]1[C@H](O[C@H]([C@H]2O[C@@H](n3ccc(=O)[nH]c3=O)[C@H](O)[C@@H]2O)[C@H](NCCCNC(=O)[C@@H](NC(=O)[C@@H](NC(=O)N[C@H](C(=O)O)C(C)C)[C@@H]2CCN=C(N)N2)[C@@H](OC(=O)CCCCCCCCCCCCN(O)C(=N)N)C(C)C)C(=O)O)O[C@H](CN)[C@H]1O is reported as 880 nM (MDA-MB-453; WST-1).
COc1cccc2c1C(=O)c1c(O)c3c(c(O)c1C2=O)C[C@@](O)(C(=O)CO)C[C@@H]3O[C@H]1C[C@H](N)[C@H](O)[C@H](C)O1 gave an IC50 of 22.5 nM (MX1; 96 h).
For CCCCCCCCCCCCCCCCCCOc1cccc(CC(=O)OCC[N+](CC)(CC)CC)c1, the inhibition was 33% (NCI-H460; SRB; 10 µM).
